High-throughput results as filed in PubChem BioAssay.
Shown are actives, neighbours in structure and some others; about 1.8% of the full set was active somewhere.
APJ antagonist: antagonists of human apelin receptor APJ, primary screen, CHO-K1 cells, beta-arrestin complementation, luminescence. inhibition, % at 20 µM. 330,000 tested, 0.32% active. AID 2521, 2010. P35414;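 active = inhibition above about 40% at 20 µM, limit read from the data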;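 note: cells challenged with 10 nM apelin-13 agonist together with compound; plate controls were apelin-13 plus DMSO wells for no effect and DMSO wells lacking apelin-13 for full effect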
APJ ag: agonists of human apelin receptor APJ, primary screen, CHO-K1 cells, PathHunter beta-arrestin, luminescence; activation, % at 20 µM; 330,000 tested, 0.11% active; 0% DMSO wells, 100% apelin;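 active = activation more than six SD over the plate average, tested at 20 µM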;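 note: 0% = DMSO alone and 100% = apelin-13 at 10 nM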
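Test system – PathHunter CHO-K1 APJ (AGTRL-1) beta-arrestin reporter cells · Input – 1000 cells/well · Compound – single test compound dose, 20 µM final, 1% DMSO · Times – compound stimulation 90 min at 25 °C, detection 60 min · Technique – beta-gal luminescence · Read-out basis – APJ–arrestin association signal · Control set – negative DMSO alone, positive Apelin-13 at 10 nM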
CXCR6 block: CXCR6 receptor inhibitors, primary screen, cell-based, beta-arrestin, luminescence, CHO-K1 PathHunter, 1536-well; 360,000 tested, 0.36% active; inhibition, % at 20 µM; AID 602244, 2012; C-X-C chemokine receptor type 6 (Homo sapiens), O00574; in the data active = inhibition above about 34%, passing the limit was not always enough;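 note: antagonist mode with CXCL16 agonist at 10 nM final; 0% = 10 nM CXCL16 with DMSO and 100% = unstimulated wells without agonist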
Beta2AR agonist: beta2AR agonists driving receptor internalization, primary screen, cell-based, FAP fluorogen, flow cytometry; AID 504454, 2011; response, % (no concentration beside the values); Am2.2-beta2AR cells; Beta-2 adrenergic receptor (Homo sapiens), P07550; 340,000 tested, 0.43% active;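 active = response above a set limit, near 3 SD of response in nonfluorescent compounds, cut at about 42% in these data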
Target sequence (P07550 whole entry, looked up): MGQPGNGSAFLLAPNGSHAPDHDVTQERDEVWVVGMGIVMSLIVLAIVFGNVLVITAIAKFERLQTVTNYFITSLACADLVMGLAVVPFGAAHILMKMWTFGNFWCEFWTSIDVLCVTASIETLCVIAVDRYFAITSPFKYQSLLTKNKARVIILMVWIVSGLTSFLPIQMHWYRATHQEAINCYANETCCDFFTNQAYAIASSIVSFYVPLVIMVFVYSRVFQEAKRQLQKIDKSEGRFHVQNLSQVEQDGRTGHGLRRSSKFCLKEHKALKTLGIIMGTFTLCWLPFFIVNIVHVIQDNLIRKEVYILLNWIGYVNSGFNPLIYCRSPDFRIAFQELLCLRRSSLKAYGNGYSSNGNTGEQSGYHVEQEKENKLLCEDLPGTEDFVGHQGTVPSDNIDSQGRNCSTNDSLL
EBI2 block: EBI2 receptor antagonists, beta-arrestin recruitment, primary screen, cell-based, luminescence, 7a,25-OHC stimulation, uHTS | G-protein coupled receptor 183 (Homo sapiens), P32249 | 7a,25-OHC stimulated | inhibition, % at 5 µM | 360,000 tested, 0.81% active | AID 651636, 2012; in the data active = inhibition above about 38%;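 note: enzyme fragment complementation signal reports receptor beta-arrestin coupling in cells; 0% = agonist plus DMSO wells and 100% = wells without agonist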
CCR6 antag: CCR6 receptor antagonists, primary screen, cell-based, CHO-K1, luminescence, beta-arrestin, uHTS. C-C chemokine receptor type 6 (Homo sapiens), P51684. CHO-K1 CCR6 PathHunter beta-arrestin, CCL20-stimulated. inhibition, % at 20 µM. 340,000 tested, 0.49% active. AID 493098, 2011;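 active = compounds whose inhibition of the agonist-driven luminescence signal at 20 µM reaches about 50%, limit read from the data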;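 note: cells stimulated with CCL20 at 14 nM final; plate controls were DMSO with CCL20 for no effect and DMSO without agonist for full effect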
EBI2 conf: EBI2 antagonist hit retest, beta-arrestin, confirmation, cell-based, single concentration, luminescence, 7a,25-OHC stimulation | shares compounds with EBI2 block | 7a,25-OHC antagonism | inhibition, % at 5 µM | 2,400 tested, 29% active | AID 651997, 2013;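 active = inhibition of at least 50%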
EBI2 agonist: EBI2 agonist activity of antagonist hits, confirmation, counter-screen for EBI2 antagonist project, cell-based, single concentration, agonist mode, luminescence; shares compounds with EBI2 block; EBI2-expressing cells, 60 min; 0% vehicle, 100% 7α,25-dihydroxycholesterol control; activation, % at 5 µM; 2,400 tested, under 10 active;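 active = activation of at least 50%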
bGal counter: E. coli beta-galactosidase enzyme inhibition, confirmation, counter-screen for EBI2 antagonist project, biochemical, luminescence, single concentration; inhibition, % at 5 µM; shares compounds with EBI2 block; 2,400 tested, 1% active; purified beta-galactosidase, luminescent Galacton Star, 15 min;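 active = replicate-average signal at least 3 plate SD below neutral wells, shown as high inhibition, flagging enzyme-inhibiting false positives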;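 note: 0% = DMSO wells with enzyme and 100% = wells lacking enzyme; higher means stronger loss of beta-gal luminescence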
Numbers without * were called inactive.

Screening CCN(CC)C(=O)C1=C(C)N(Cc2ccc(OC)cc2)C(=O)C(CC(=O)NCC2CCCCC2)C1 (configuration not stated) returned CXCR6 block 6 and EBI2 block 6.
O=C(/C=C/c1ccco1)N1CCN(c2ccccc2)CC1 was read as APJ antagonist 13, APJ ag -1, CXCR6 block 2, Beta2AR agonist -10, EBI2 block 2 and CCR6 antag 9.
CCN(CC)CCNC(=O)c1ccc2c(c1NCCO)C(=O)c1ccccc1C2=O was read as APJ antagonist -7, APJ ag -1, CXCR6 block 8, EBI2 block 1 and CCR6 antag 19.
`COc1cc(C=O)ccc1OCCCOc1ccc([N+](=O)[O-])cc1` gave APJ antagonist -5, APJ ag 2, CXCR6 block 4, Beta2AR agonist 2, EBI2 block 1 and CCR6 antag 0.
For CC1(C)Cc2nc3sc4c(N(CCO)CCO)ncnc4c3cc2CO1 the results were APJ antagonist 15, APJ ag 2, CXCR6 block 1, Beta2AR agonist -9, EBI2 block 3 and CCR6 antag 14.
Screening N#CCCN(Cc1ccccc1)C(=O)CCC(=O)c1ccc(F)cc1 returned CXCR6 block 6 and EBI2 block -3.
`Cc1cccc(OCC(=O)N2CCN(C(=O)c3ccc([N+](=O)[O-])cc3)CC2)c1` gave APJ antagonist 11, APJ ag -2, CXCR6 block -8, Beta2AR agonist 1, EBI2 block 47*, CCR6 antag 10, EBI2 conf 23, EBI2 agonist 0 and bGal counter 3.
For O=C(c1ccc(OC2CCN(Cc3cccc(F)c3)CC2)cc1)N1CCCCC1 the results were APJ antagonist -13, APJ ag -5, CXCR6 block 5, Beta2AR agonist 4, EBI2 block -2 and CCR6 antag 17.
For CN1CCN(C(=O)/C=C/c2ccc(Cl)c(Cl)c2)CC1 the results were APJ antagonist 7, APJ ag -5, CXCR6 block 4, Beta2AR agonist 5, EBI2 block 92*, CCR6 antag 9, EBI2 conf 61*, EBI2 agonist 2 and bGal counter 4.
Screening O=C1NC(Cc2ccccc2)c2nc3cc(F)c(F)cc3c(=O)n2-c2cc3ccccc3cc21 (configuration not stated) returned CXCR6 block 4, EBI2 block 44*, EBI2 conf 19, EBI2 agonist -2 and bGal counter -10.
Screening Cc1ccc([N+](=O)[O-])cc1N(CC(=O)Nc1ccc(S(=O)(=O)Nc2cccc(C(F)(F)F)c2)cc1)S(C)(=O)=O returned APJ antagonist -15, APJ ag 0, CXCR6 block -9, Beta2AR agonist 26, EBI2 block 84*, CCR6 antag 5, EBI2 conf 65*, EBI2 agonist 1 and bGal counter 4.
`CC[C@]12c3[nH]c4cc(-c5ccco5)ccc4c3CCN1C(=O)[C@@H](CC(=O)NCCN1CCOCC1)C[C@@H]2C(=O)N1CCN(C(=O)C2CC2)CC1` gave CXCR6 block -10, Beta2AR agonist -5, EBI2 block 4 and CCR6 antag 15.
Screening Nc1nc(N)c2cc(CNc3ccc(Cl)c(Cl)c3)ccc2n1 returned CXCR6 block 14 and EBI2 block -25.
Screening O=C(Cc1ccccc1F)Nc1ccc(S(=O)(=O)Nc2ncccn2)cc1 returned APJ antagonist -4, APJ ag -3, CXCR6 block 3, Beta2AR agonist 7, EBI2 block -5 and CCR6 antag -8.
`Cc1ccc(N(CC(=O)NCCSc2nc3ccccc3s2)S(=O)(=O)c2ccccc2)c(C)c1` gave APJ antagonist -2, APJ ag -2, CXCR6 block 7, Beta2AR agonist 4, EBI2 block 46*, CCR6 antag 9, EBI2 conf 14, EBI2 agonist 0 and bGal counter 2.
Screening CC1=C(C(=O)N(C(C)C)C(C)C)CC(CC(=O)NCCN2CCOCC2)C(=O)N1Cc1ccc(C(C)(C)C)cc1 (configuration not stated) returned CXCR6 block -4 and EBI2 block -5.
Screening COCCNc1nc(NCCOc2ccccc2Cl)c2sc(-c3ccccc3)cc2n1 returned CXCR6 block 16, EBI2 block 40*, EBI2 conf 23, EBI2 agonist -2 and bGal counter -3.
CCOC(=O)CN(C(=O)CSc1nnc(CNc2ccc(C)cc2C)o1)c1ccccc1 was read as APJ antagonist -8, APJ ag -2, CXCR6 block 0, Beta2AR agonist 1, EBI2 block 45*, CCR6 antag -18, EBI2 conf 21, EBI2 agonist -2 and bGal counter -10.
For COc1ccc(Cn2c3ccc(OC)cc3c3nc4ccccc4nc32)cc1 the results were APJ antagonist 9, APJ ag -4, CXCR6 block -4, Beta2AR agonist 8, EBI2 block 53*, CCR6 antag 2, EBI2 conf 22, EBI2 agonist -1 and bGal counter -14.
For COc1cc(/C=C2\CCC(C)C3=C(c4cc(OC)c(OC)c(OC)c4)C(C#N)=C(N)OC32)cc(OC)c1OC (configuration not stated) the results were CXCR6 block 3, Beta2AR agonist -8, EBI2 block 45*, CCR6 antag 17, EBI2 conf 20, EBI2 agonist 0 and bGal counter 10.
